# Results reported in ChEMBL document CHEMBL1154405, “An early response to environmental stress involves regulation of OmpX and OmpF, two enterobacterial outer membrane pore-forming proteins” (2007).
# Calls of active or inactive are those of the source. No cut-off for these calls is given here.
# Legend:
# [1] = system: Escherichia coli; assay: Increase in ompX-lacZ expression in Escherichia coli JM109 assessed as ompX upregulation after 60 mins relative to control; format: functional, organism-based
# Summary of the method: (§1)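 Strains electrotransformed with an ompX–lacZ fusion plasmid (pMD08): E. coli JM109, MC1061 ompX::Cm, AG100, CH164 (marA), E. aerogenes ATCC 15038. Grown in LB (with or without NaCl) to OD600 0.2 at 37°C. Treated with subinhibitory stresses (MIC-derived) or NaCl osmotic shock. Miller units read after 60 min; means of five independent experiments with SD.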
# [2] = system: Klebsiella aerogenes; assay: Increase in ompX-lacZ expression in Enterobacter aerogenes ATCC 15038 assessed as increase in beta-galactosidase activity after 60 mins relative to control; format: functional, organism-based; summary of the method: as §1
# [3] = system: Escherichia coli; assay: Increase in ompX-lacZ expression in Escherichia coli deltaompX mutant assessed as increase in beta-galactosidase activity after 60 mins relative to control; format: functional, organism-based; summary of the method: as §1
# [4] = system: Klebsiella aerogenes; assay: Increase in ompX-lacZ expression in Enterobacter aerogenes ATCC 15038 assessed as ompX upregulation after 60 mins relative to control; format: functional, organism-based; summary of the method: as §1
# [5] = system: Escherichia coli; assay: Increase in ompX-lacZ expression in Escherichia coli JM109 assessed as increase in beta-galactosidase activity after 60 mins relative to control; format: functional, organism-based; summary of the method: as §1
# [6] = system: Escherichia coli; assay: Effect on ompF-lacZ fusion translation in wild type Escherichia coli MC1061 assessed as percent decrease in Miller units of beta-galactosidase activity after 120 mins relative to control; format: functional; design: scale not given: the % may be the effect or the level left
# Summary of the method: (§2)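 ompF promoter–lacZ fusions (pCeJa01, pCeJa02) carried in E. coli AG100 and its marA mutant CH164, and in MC1061 and MC1061 ompX::Cm. Cultures grown in LB (with or without NaCl) to OD600 0.2, then stress added at subinhibitory levels set per strain and promoter from MIC assays, 37°C. β-Galactosidase measured at time intervals (Miller method); percent decrease versus control, SD, Student t test.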
# [7] = system: Escherichia coli; assay: Effect on ompF-lacZ fusion translation in wild type Escherichia coli AG100 assessed as percent decrease in Miller units of beta-galactosidase activity after 120 mins relative to control; format: functional; design: scale not given: the % may be the effect or the level left; summary of the method: as §2
# [8] = system: Escherichia coli; assay: Effect on ompF-lacZ fusion translation in ompX-negative Escherichia coli mutant assessed as percent decrease in Miller units of beta-galactosidase activity after 120 mins relative to control; format: functional; design: scale not given: the % may be the effect or the level left; summary of the method: as §2
# [9] = system: Escherichia coli; assay: Increase in ompX-lacZ expression in Escherichia coli deltaompX mutant assessed as ompX upregulation after 60 mins relative to control; format: functional
# Summary of the method: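 E. coli ompX::Cm strain transformed by electroporation with pMD08 (ompX-lacZ fusion), grown in LB broth (with or without NaCl) to OD600 0.2. Stresses were then added at strain-specific subinhibitory concentrations derived from MICs; osmotic shock was given as NaCl. Cultures were incubated 60 min at 37°C with growth rate monitored. Miller-unit beta-galactosidase activity is the mean of five independent experiments with SD.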
# [10] = system: Escherichia coli; assay: Effect on ompF-lacZ fusion translation in wild type Escherichia coli MC1061 assessed as percent decrease in Miller units of beta-galactosidase activity after 90 mins relative to control; format: functional; design: scale not given: the % may be the effect or the level left; summary of the method: as §2
# [11] = system: Escherichia coli; assay: Effect on ompF-lacZ fusion translation in wild type Escherichia coli AG100 assessed as percent decrease in Miller units of beta-galactosidase activity after 60 mins relative to control; format: functional; design: scale not given: the % may be the effect or the level left; summary of the method: as §2
# [12] = system: Escherichia coli; assay: Effect on ompF-lacZ fusion translation in wild type Escherichia coli AG100 assessed as percent decrease in Miller units of beta-galactosidase activity after 90 mins relative to control; format: functional; design: scale not given: the % may be the effect or the level left
# Summary of the method: (§3)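 E. coli strains carrying ompF-lacZ reporter constructs (pCeJa01/pCeJa02) were grown in LB broth, with or without NaCl, to early exponential phase (OD600 0.2). Stress compounds were then added at subinhibitory concentrations, set from MICs for each strain and promoter, and incubation continued at 37°C. Beta-galactosidase activity (Miller method) was read at time intervals. Percent decrease versus control was calculated, with Student t test and standard deviations.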
# [13] = system: Escherichia coli; assay: Effect on ompF-lacZ fusion translation in ompX-negative Escherichia coli mutant assessed as percent decrease in Miller units of beta-galactosidase activity after 90 mins relative to control; format: functional; design: scale not given: the % may be the effect or the level left; summary of the method: as §2
# [14] = system: Escherichia coli; assay: Effect on ompF-lacZ fusion translation in wild type Escherichia coli MC1061 assessed as percent decrease in Miller units of beta-galactosidase activity after 60 mins relative to control; format: functional; design: scale not given: the % may be the effect or the level left; summary of the method: as §3
# [15] = system: Escherichia coli; assay: Increase in ompX-lacZ expression in marA-negative Escherichia coli CH164 mutant assessed as beta-galactosidase activity after 60 mins relative to control; format: functional; summary of the method: as §1
# [16] = system: Escherichia coli; assay: Effect on ompF-lacZ fusion transcription in wild type Escherichia coli MC1061 assessed as percent decrease in Miller units of beta-galactosidase activity after 120 mins relative to control; format: functional; design: scale not given: the % may be the effect or the level left; summary of the method: as §2
# [17] = system: Escherichia coli; assay: Effect on ompF-lacZ fusion transcription in ompX-negative Escherichia coli mutant assessed as percent decrease in Miller units of beta-galactosidase activity after 60 mins relative to control; format: functional; design: scale not given: the % may be the effect or the level left; summary of the method: as §2
# [18] = system: Escherichia coli; assay: Effect on ompF-lacZ fusion transcription in wild type Escherichia coli AG100 assessed as percent decrease in Miller units of beta-galactosidase activity after 90 mins relative to control; format: functional; design: scale not given: the % may be the effect or the level left; summary of the method: as §2
# [19] = system: Escherichia coli; assay: Effect on ompF-lacZ fusion transcription in wild type Escherichia coli AG100 assessed as percent decrease in Miller units of beta-galactosidase activity after 120 mins relative to control; format: functional; design: scale not given: the % may be the effect or the level left; summary of the method: as §2
# [20] = system: Escherichia coli; assay: Effect on ompF-lacZ fusion transcription in marA-negative Escherichia coli CH164 mutant assessed as percent decrease in Miller units of beta-galactosidase activity after 90 mins relative to control; format: functional; design: scale not given: the % may be the effect or the level left; summary of the method: as §2
# [21] = system: Escherichia coli; assay: Effect on ompF-lacZ fusion transcription in wild type Escherichia coli MC1061 assessed as percent decrease in Miller units of beta-galactosidase activity after 90 mins relative to control; format: functional; design: scale not given: the % may be the effect or the level left; summary of the method: as §2
# [22] = system: Klebsiella aerogenes; assay: Induction of ompX-lacZ expression in Enterobacter aerogenes ATCC 15038 assessed as total RNA content after 30 mins by RT-PCR; format: functional, organism-based
# [23] = system: Escherichia coli; assay: Effect on ompF-lacZ fusion transcription in ompX-negative Escherichia coli mutant assessed as percent decrease in Miller units of beta-galactosidase activity after 120 mins relative to control; format: functional; design: scale not given: the % may be the effect or the level left; summary of the method: as §2
# [24] = system: Escherichia coli; assay: Effect on ompF-lacZ fusion transcription in wild type Escherichia coli AG100 assessed as percent decrease in Miller units of beta-galactosidase activity after 60 mins relative to control; format: functional; design: scale not given: the % may be the effect or the level left; summary of the method: as §2
# [25] = system: Escherichia coli; assay: Effect on ompF-lacZ fusion translation in ompX-negative Escherichia coli mutant assessed as percent decrease in Miller units of beta-galactosidase activity after 60 mins relative to control; format: functional; design: scale not given: the % may be the effect or the level left; summary of the method: as §2
# [26] = system: Escherichia coli; assay: Effect on ompF-lacZ fusion transcription in marA-negative Escherichia coli CH164 mutant assessed as percent decrease in Miller units of beta-galactosidase activity after 60 mins relative to control; format: functional; design: scale not given: the % may be the effect or the level left; summary of the method: as §2
# [27] = system: Escherichia coli; assay: Effect on ompF-lacZ fusion transcription in ompX-negative Escherichia coli mutant assessed as percent decrease in Miller units of beta-galactosidase activity after 90 mins relative to control; format: functional; design: scale not given: the % may be the effect or the level left; summary of the method: as §2
# [28] = system: Escherichia coli; assay: Induction of ompX transcription in SoxS-positive Escherichia coli K12 relative to control; format: functional
# [29] = system: Escherichia coli; assay: Effect on ompF-lacZ fusion translation in marA-negative Escherichia coli CH164 mutant assessed as percent decrease in Miller units of beta-galactosidase activity after 90 mins relative to control; format: functional; design: scale not given: the % may be the effect or the level left; summary of the method: as §3
# [30] = system: Escherichia coli; assay: Effect on ompF-lacZ fusion translation in marA-negative Escherichia coli CH164 mutant assessed as percent decrease in Miller units of beta-galactosidase activity after 120 mins relative to control; format: functional; design: scale not given: the % may be the effect or the level left; summary of the method: as §3
# [31] = system: Escherichia coli; assay: Effect on ompF-lacZ fusion translation in marA-negative Escherichia coli CH164 mutant assessed as percent decrease in Miller units of beta-galactosidase activity after 60 mins relative to control; format: functional; design: scale not given: the % may be the effect or the level left; summary of the method: as §3
# [32] = system: Escherichia coli; assay: Effect on ompF-lacZ fusion transcription in marA-negative Escherichia coli CH164 mutant assessed as percent decrease in Miller units of beta-galactosidase activity after 120 mins relative to control; format: functional; design: scale not given: the % may be the effect or the level left; summary of the method: as §3
SMILES,Activity [1],Activity [2],Activity [3],Activity [4],Activity [5],Activity [6],Activity [7],Activity [8],Activity [9],Activity [10],Activity [11],Activity [12],Activity [13],Activity [14],Activity [15],Activity [16],Activity [19],Activity [21],Activity [23],Activity [24],other results
CCn1cc(C(=O)O)c(=O)c2ccc(C)nc21,Active,Active,Active,Active,Active,,,,,,,,,,,,,,,,
NCCc1ccccc1,Active,Active,Active,Active,Active,,,,,,,,,,,,,,,,
c1ccc(-c2ccccn2)nc1 [DIPYRIDYL],Active,Active,,Active,Active,18.4%,55%,28.6%,2,16.1%,52%,53%,19%,7.4%,Active,,,,,,
O=C(O)c1ccccc1O [SALICYLIC ACID],Active,Active,,Active,Active,45.6%,49%,43.7%,2,46.8%,59%,51.8%,40.9%,42.5%,,17.3%,15.8%,25%,14.8%,29.9%,Activity [17]: 21%; Activity [18]: 25.7%; Activity [20]: 15.5%; Activity [22]: Active; Activity [25]: 35.3%; Activity [26]: 17.4%; Activity [27]: 26%
C[n+]1ccc(-c2cc[n+](C)cc2)cc1 [PARAQUAT],Active,Active,Active,Active,Active,,,,,,,,,,,,,,,,Activity [28]: 1.2
CCn1cc(C(=O)O)c(=O)c2cc(F)c(N3CCNCC3)cc21 [NORFLOXACIN],Active,Active,Active,Active,Active,27.5%,16.6%,22%,,27.1%,14.1%,,21.7%,,1.5,24%,8.2%,14.9%,19.2%,13.2%,Activity [27]: 18.6%
CO[C@@H]1[C@@H](OC(N)=O)[C@@H](O)[C@H](Oc2ccc3c(O)c(NC(=O)c4ccc(O)c(CC=C(C)C)c4)c(=O)oc3c2C)OC1(C)C [NOVOBIOCIN],Active,Active,,Active,Active,50.9%,46.8%,55.2%,2,38.4%,48.5%,39.8%,45.3%,21.3%,Active,36.5%,25.7%,28.6%,36%,25.5%,Activity [29]: 21.2%; Activity [30]: 26.9%; Activity [31]: 23.6%; Activity [17]: 17%; Activity [18]: 32.6%; Activity [20]: 20%; Activity [22]: Active; Activity [25]: 28.4%; Activity [26]: 9.5%; Activity [27]: 25.3%; Activity [32]: 24.5%
